Laboratory results as given in the RNAGym collection of RNA variant scans (doi:10.1126/science.aae0568).
Fewer inactive variants are shown than the library holds.

B1: tRNA (parent)
chain: GUUCCGUUGGCGUAAUGGUAACGCGUCUCCCUCCUAAGGAGAAGACUGCGGGUUCGAGUCCCGUACGGAACG

Variants of: B1
Assay: yeast fitness relative to wild type (ratio to wild type); higher = fitter; tRNA-Arg(CCU), competitive growth, 37 C, YPD
Summary of the method: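 Start and end populations of a pooled competition were compared by 100-nucleotide paired-end sequencing of gene amplicons. The Saccharomyces cerevisiae strains carried tRNA-Arg(CCU) gene variants at the native genomic locus, synthesised with a 3% per-site mutation rate at 69 sites, and competed in YPD at 37°C for 24 hours in six parallel replicates. Darwinian fitness relative to wild type was based on the change in genotype frequencies. Genotypes required ≥ 100 starting reads, and estimates < 0.5 were set to 0.5.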
Variant C4U U19C C29A A70U has a yeast fitness of 0.632.
With C5A C30G C31G U32C G63A the yeast fitness was ≤ 0.5.
With C4U U59C the yeast fitness was 0.853.
With C5A A15U C31G G39A G58A the yeast fitness was ≤ 0.5.
In the case of C5A C31G A37G U59A A70C, the yeast fitness is reported as ≤ 0.5.
C5A A21G C24U A45U A57U showed a yeast fitness of 0.603.
For C5A A15U A21U, the yeast fitness was 0.56.
With C5A A21C C27A the yeast fitness was 0.568.
For C5A A14G C24A G63A A69U, the yeast fitness was ≤ 0.5.
For C5A A20C C22A A36C C55A A69U, the yeast fitness was ≤ 0.5.
For C5A C11G A21U U28C, the yeast fitness was ≤ 0.5.
Work on C4U U16C yielded a yeast fitness of 1.02.
With C4U U16G the yeast fitness was 1.05.
C4U U28C C30A gave a yeast fitness of 0.755.
In the case of C4U U16G A69C, the yeast fitness is reported as 0.645.
In the case of C5A A15U A21U C66U G67U A70G, the yeast fitness is reported as ≤ 0.5.
With C5A A42U G67A the yeast fitness was ≤ 0.5.
Variant C5A A37G A65U has a yeast fitness of 0.532.
Variant C5A A40C A69U has a yeast fitness of 0.539.
In the case of C5A C24G A65U, the yeast fitness is reported as 0.694.
For C5A A20G A65U, the yeast fitness was ≤ 0.5.
With C5A C24G U26A C29G U32A C49U the yeast fitness was ≤ 0.5.
Variant C5A A43C A69U A70C has a yeast fitness of 0.769.
In the case of C5A C11G C27A C34U G39A, the yeast fitness is reported as 0.683.
With C5A C22U G39A C61U the yeast fitness was 0.503.
For C5A A37C, the yeast fitness was 0.77.
Work on C5A C31G G51A yielded a yeast fitness of 0.577.
C4U U28C C49G showed a yeast fitness of 0.598.
With C5A C22U C31G C60A the yeast fitness was ≤ 0.5.
In the case of C5A A15G G18C C29A U54A A65C, the yeast fitness is reported as ≤ 0.5.
C4U U28G G38A A43G C46A C49U showed a yeast fitness of 0.608.
For C5A C27A C46A C49A C55A, the yeast fitness was ≤ 0.5.
With C5A C24U C46A the yeast fitness was 0.519.
With C5A the yeast fitness was 0.995.
C4U U54A showed a yeast fitness of 0.627.
With C4U U28G A57G A69C the yeast fitness was ≤ 0.5.
In the case of C5A A21G C31G U53G, the yeast fitness is reported as ≤ 0.5.
For C5A C11G G41C C66U, the yeast fitness was ≤ 0.5.
For C4U U19C A40U, the yeast fitness was 0.674.
C4U U26C C27U showed a yeast fitness of 0.678.
For C5A C31G G56C G58C G63A, the yeast fitness was ≤ 0.5.
In the case of C5A A57U C61G, the yeast fitness is reported as ≤ 0.5.
In the case of C5A A37C A40C A45U A57C A70U, the yeast fitness is reported as ≤ 0.5.
In the case of C5A C22G C29G C31G C61A, the yeast fitness is reported as 0.529.
Variant C5A A42C has a yeast fitness of 0.842.
In the case of C5A A42G, the yeast fitness is reported as 0.964.
Variant C5A A42U has a yeast fitness of 0.767.
In the case of C5A C22G C29G C31G, the yeast fitness is reported as 0.627.
C5A C30U U35A A42G C61U G63A showed a yeast fitness of 0.538.
In the case of C5A C22A C24A U26C, the yeast fitness is reported as ≤ 0.5.
For C4U U32A G52C C55U C66U, the yeast fitness was ≤ 0.5.
In the case of C5A A21C C30G C55G A70G, the yeast fitness is reported as ≤ 0.5.
In the case of C5A C27A C34G U59C, the yeast fitness is reported as 0.539.
C4U U16C A42C showed a yeast fitness of 0.579.
In the case of C4U U16C A42G, the yeast fitness is reported as 0.72.
For C4U U35C C61A, the yeast fitness was 0.555.
In the case of C5A A37U A57G G63C, the yeast fitness is reported as 0.733.
With C5A A21C C30G C34U G58C the yeast fitness was ≤ 0.5.
C4U U35A G44C gave a yeast fitness of 0.58.
With C4U U16A A37U C55G the yeast fitness was ≤ 0.5.
For C5A A14C G68A, the yeast fitness was ≤ 0.5.
For C5A C30G A43C, the yeast fitness was ≤ 0.5.
Work on C5A A20C yielded a yeast fitness of 0.799.
For C5A A20G, the yeast fitness was 0.933.
With C4U U16C C61U the yeast fitness was 0.737.
With C5A C22A A40G the yeast fitness was ≤ 0.5.
For C5A A40U G48C G63A, the yeast fitness was ≤ 0.5.
For C4U U26G C29U U47C A65U, the yeast fitness was ≤ 0.5.
For C5A A21U C24U C27G C55U, the yeast fitness was ≤ 0.5.
In the case of C4U U28A C66U, the yeast fitness is reported as 0.658.
With C5A C30A A36U G41C G51C the yeast fitness was 0.65.
For C5A A37G G51C C61G, the yeast fitness was ≤ 0.5.
With C5A C11U C34A A40U A42U G68A the yeast fitness was ≤ 0.5.
With C5A A15C G67U the yeast fitness was 0.526.
For C4U U26A A37C A42C C49U G56A, the yeast fitness was ≤ 0.5.
For C4U U19A C29U C33G C62A, the yeast fitness was ≤ 0.5.
For C5A A20U C31G C61U, the yeast fitness was ≤ 0.5.
For C5A A37C C55A G56C, the yeast fitness was ≤ 0.5.
For C4U U26A A37G, the yeast fitness was ≤ 0.5.
For C5A C24G A36C A70C, the yeast fitness was ≤ 0.5.
In the case of C5A C11U C31U C49G C61A, the yeast fitness is reported as ≤ 0.5.
Work on C5A A21G A65U yielded a yeast fitness of 0.655.
In the case of C5A C24G A65G C66U, the yeast fitness is reported as ≤ 0.5.
With C5A A15C C62U the yeast fitness was ≤ 0.5.
